Experimental data published in ChEMBL document CHEMBL1124374, “Enkephalinase inhibitors. 1. 2,4-Dibenzylglutaric acid derivatives” (J Med Chem, 1989).

Key:
Type in all cases: functional
Mus musculus [1] = assay: Stretching activity in male CF-1 mice, after the intra peritoneal administration of acetic acid and subcutaneous administration of compound; details: sc
Method in brief: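 Male CF-1 mice (18–22 g), twelve per dose of agent or vehicle, dosed sc 15 min before ip 3% aqueous acetic acid at 10 mL/kg. Five minutes after irritant, stretching episodes counted over 10 min. ED50 derived from these counts.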

Mus musculus [2] = assay: Tail-flick latency observed in CF-1 mice after the administration (3 mg/kg) followed by icv administration of DAEM ([D-Ala2,Met5]enkephalin)
Method in brief: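 Male CF-1 mice (20–22 g) given test agent or vehicle sc, then immediately DAEM (1 μg) or vehicle icv. Tail-flick latency read 30 min later, cutoff 10 s; n = 10 per group.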

Mus musculus [3] = assay: Doubling of hotplate jump-latency activity in mouse after subcutaneous administration of the compound
Method in brief: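 Male CF1 mice (18–23 g) dosed sc; 15 min later placed singly on copper hot plate held at 55 °C. Latency to jump off recorded, cutoff 240 s. ED200 is the dose doubling jump latency.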

Mus musculus [4] = assay: Doubling of hotplate jump-latency activity in mouse after intra cerebro ventricular administration of the compound
Method in brief: (§1)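 Male CF1 mice (18–23 g) dosed icv or sc; 15 min later placed singly on a copper hot plate held at 55 °C. Latency to jump recorded, cutoff 240 s. MED = minimum effective dose. ED200 = dose doubling jump latency.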

Mus musculus [5] = assay: Hot-plate jump-latency activity in mouse 15 minutes after subcutaneous administration; details: sc, 0.25 h, read-out: MED; method in brief: as §1

With `O=C(O)CNC(=O)C(CS)Cc1ccccc1` (stereo not given) [THIORPHAN] the ED50 (Mus musculus [1]) was 38 mg/kg, the Reaction time (Mus musculus [2]) was 7.5 s and the ED200 (Mus musculus [3]) was over 100 mg/kg. The ED200 (Mus musculus [4]) was 75 µg and the minimal effective dose (Mus musculus [5]) was 100 mg/kg.
